Results reported in paper PMC7970147 (Heliyon, 2021).

Experiments:
DmOBP76a = conditions: ref Billeter and Levine, 2015; cited from earlier work
DmOBP69a = conditions: ref Bentzur et al., 2018; cited from earlier work
DsOBP69a = molecular target: T1, DsOBP69a (Drosophila suzukii, UniProt A0AB39ZGK5); test: Fluorescence competition binding assay with bis-ANS, recombinant DsOBP69a; conditions: for binding to DsOBP69a (in words): fluorescence competition binding assay
T1 sequence (A0AB39ZGK5 25-148): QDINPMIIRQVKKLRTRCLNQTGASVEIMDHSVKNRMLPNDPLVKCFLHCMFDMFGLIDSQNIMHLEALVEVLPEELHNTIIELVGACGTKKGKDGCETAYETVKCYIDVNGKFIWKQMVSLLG
How it was run: (§1)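 Recombinant D. suzukii OBP expressed in E. coli BL21(DE3) (pET-30a), recovered from inclusion bodies in 8 M urea, Ni-NTA purified, refolded and dialysed into 50 mM Tris-HCl pH 7.4. Protein (2 μmol L−1 final) plus bis-ANS was titrated with ligand (1 mmol L−1 methanol stock). Excitation was 295 nm, with a 300–550 nm scan. Ki = IC50/(1+[bis-ANS]/Kbis-ANS), with Kbis-ANS from a Scatchard plot.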

DsOBP76a = molecular target: T2, DsOBP76a (Drosophila suzukii, UniProt A0AB39ZCT4); test: Fluorescence competition binding assay with bis-ANS, recombinant DsOBP76a; conditions: for binding to DsOBP76a (in words): fluorescence competition binding assay
T2 sequence (A0AB39ZCT4 30-153): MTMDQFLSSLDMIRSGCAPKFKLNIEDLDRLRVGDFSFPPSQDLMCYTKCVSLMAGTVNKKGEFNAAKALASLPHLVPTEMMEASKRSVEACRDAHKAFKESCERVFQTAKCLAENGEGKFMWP
How it was run: as §1

DsOBP59h = conditions: ref Li et al., 2019; cited from earlier work
OBP28a = conditions: ref Gonzalez et al., 2019; cited from earlier work

| Structure (SMILES) | binding to DsOBP69a (in words) (DsOBP69a) | binding to DsOBP76a (in words) (DsOBP76a) | Kd (DsOBP69a) | Kd (DsOBP76a) | affinity with DsOBP59h proteins (in words) (DsOBP59h) | further results |
| --- | --- | --- | --- | --- | --- | --- |
| COc1ccc2cc3[n+](cc2c1OC)CCc1cc2c(cc1-3)OCO2 [Berberine chloride] | – | – | 7.21 µM | 7.64 µM | high affinity | – |
| CC[N+](CC)(CC(=O)Nc1c(C)cccc1C)Cc1ccccc1 [Denatonium benzoate] | not affinity | not affinity | – | – | not affinity | – |
| NC(=S)Nc1ccccc1 [N-Phenylthiourea] | not affinity | not affinity | – | – | not affinity | – |
| O=C1C[C@@H](c2ccc(O)cc2)Oc2cc(O)cc(O)c21 [Naringenin] | – | – | 23.8 µM | 24.1 µM | – | – |
| CC(=O)/C=C/C1=C(C)CCCC1(C)C [β-Ionone] | – | – | 4.03 µM | 3.37 µM | – | affinity with OBP28a (in words) (OBP28a): strong affinity |

Further lines, with some results ahead:

| binding to DsOBP69a (in words) (DsOBP69a) | binding to DsOBP76a (in words) (DsOBP76a) | Kd (DsOBP69a) | Kd (DsOBP76a) | Structure (SMILES) | affinity with DsOBP59h proteins (in words) (DsOBP59h) | further results |
| --- | --- | --- | --- | --- | --- | --- |
| do not bind | do not bind | – | – | CCCCCC/C=C\CCCCCCCCCCOC(C)=O [11-cis-Vaccenyl acetate] | – | binding to DmOBP76a (in words) (DmOBP76a): bind; binding to DmOBP69a (in words) (DmOBP69a): bind |
| – | – | 19.3 µM | – | CCCCCC/C=C\CCCCCCCCCCCCCCC [(Z)-7-Tricosene] | – | – |
| – | – | 20.4 µM | 7.76 µM | O=c1ccc2ccccc2o1 [Coumarin] | high affinity | – |
